Experimental data from different studies.
SLC6A4: Sodium-dependent serotonin transporter (SLC6A4, Homo sapiens, UniProt P31645)
rep main protease: Replicase polyprotein 1ab, main protease (rep, Porcine epidemic diarrhea virus, UniProt P0C6Y4)

SMILES	target	test	setting	endpoint	result
CNC(=O)[C@@]12C[C@@H]1[C@@H](n1cnc3c(NCc4cccc(Cl)c4)nc(C#Cc4ccc(Cl)s4)nc31)[C@H](O)[C@@H]2O	SLC6A4	ligand displacement, radioligand	10 µM	inhibition	10%
O=C(NCc1cc(O)c(O)c(Br)c1)c1ccc(Cl)nc1	rep main protease	enzyme activity, inhibitor, FRET	10 µM	inhibition	6.11%
C1=C/COCc2cc(ccc2OCCN2CCCC2)Nc2nccc(n2)-c2cccc(c2)COC/1	Calcium/calmodulin-dependent protein kinase type 1D (CAMK1D, Homo sapiens, UniProt Q8IU85)	binding	0.1 µM	remaining binding	63%
CCCCC(=O)Nc1ccc(-c2ccc3ncn(CCC)c(=O)c3c2)cn1	Mitogen-activated protein kinase kinase kinase 20 (MAP3K20, Homo sapiens, UniProt Q9NYL2)	binding, competition with immobilised ligand	0.5 µM	remaining binding	54%
Cc1cc(O)c(-c2ccc([C@@H](C)CN(C)C)cc2)c2c1[nH]c(=O)c1sccc12	SRSF protein kinase 2 (SRPK2, Homo sapiens, UniProt P78362)	enzyme activity, inhibitor	0.1 µM	inhibition	-3.6%
COc1cc(CNC(=O)c2ccccc2SC)cc(Br)c1OC	Replicase polyprotein 1ab, papain-like protease (rep, Porcine epidemic diarrhea virus, UniProt P0C6Y4)	enzyme activity, inhibitor, FRET	10 µM	inhibition	18.8%
N#C[C@@]12C[C@@H]1[C@@H](n1cnc3c(Nc4ccccc4)nc(C#Cc4ccc(Cl)s4)nc31)[C@H](O)[C@@H]2O	SLC6A4	ligand displacement, radioligand	10 µM	inhibition	12%
COc1ccc(CNC(=O)c2ccc(Br)cc2)cc1OC	rep main protease	enzyme activity, inhibitor, FRET	10 µM	inhibition	60.4%
OC[C@@]12C[C@@H]1[C@@H](n1cnc3c(Nc4ccccc4)nc(I)nc31)[C@H](O)[C@@H]2O	SLC6A4	ligand displacement, radioligand	10 µM	inhibition	-22%
